Measured values taken from ChEMBL document CHEMBL1132417, “Novel esters and amides of nonsteroidal antiinflammatory carboxylic acids as antioxidants and antiproliferative agents” (J Med Chem, 1999).

Legend:
Bos taurus = species on record: Bos taurus; assay: Inhibition of [Fe(2+)]/ascorbate-induced oxidation of bovine heart membranes(antioxidant BHMLO); type: functional
Summary of the method: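 Bovine heart membranes (KCl-washed, 100000g pellet, 20 mg/mL protein stock in 25 mM HEPES/150 mM NaCl pH 7.4) were preincubated with compound for 30 min at 37 °C. Peroxidation was started with FeCl2/ascorbic acid and run for 15 min at 21 °C. TBARS were developed by heating at 80 °C and read at 540 nm against a malonaldehyde bis(dimethyl acetal) standard curve. IC50 by linear regression.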

[1] = (§1) Compound was evaluated for in vitro inhibition of proliferation measured by inhibition of [3H]thymidine incorporation by HMVEC-L cells; type: functional, Homo sapiens; parameters: concentration or dose not given beside the values
Summary of the method: (§2)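 Human lung microvascular endothelial cells (HMVEC-L, donor, passages 3–9) were grown in EGM-MV to 75–90% confluence. Cells were given compound in fresh medium at 37 °C for 18 h, then pulsed 6 h with [3H]thymidine (2.5 μCi per 200 μL). TCA-precipitated DNA was solubilised in SDS and counted by liquid scintillation. IC50 by linear regression, or % inhibition at the stated concentration.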

[2] = Inhibition of proliferation measured by inhibition of [3H]thymidine incorporation by HMVEC-L cells; type: functional, cell-based, Homo sapiens; summary of the method: as §2
HMVEC-L = assay: as §1; type: functional; parameters: concentration or dose not given beside the values; settings: Homo sapiens, dose or concentration not given here; summary of the method: as §2

Row | IC50 (Bos taurus) | Molecule | Inhibition [1] | IC50 [2] | inhibition (HMVEC-L)
1 | 25.6 µM | Cc1c(C)c2c(c(C)c1O)CCC(C)(C(=O)O)O2 (stereo not drawn) [TROLOX] | 20% |  | 
2 | 9.6 µM | COc1ccc2cc([C@H](C)C(=O)OCC[C@]3(C)CCc4c(C)c(O)c(C)c(C)c4O3)ccc2c1 |  | 16.4 µM | 
3 | 4.36 µM | COc1ccc2cc(C(C)C(=O)OCC3(C)CCc4c(C)c(O)c(C)c(C)c4O3)ccc2c1 (stereo not drawn) |  | 11.3 µM | 
4 | 5.2 µM | COc1ccc2cc([C@H](C)C(=O)OCC3(C)COc4c(C)c(C)c(O)c(C)c43)ccc2c1 (stereo partly drawn) |  | 19 µM | 
5 |  | COc1ccc2cc([C@@H](C)C(=O)OCC[C@@]3(C)CCc4c(C)c(O)c(C)c(C)c4O3)ccc2c1 |  | 22 µM | 
6 | 1.6 µM | COc1ccc2cc(C(C)C(=O)NCC3(C)CCc4c(C)c(OC(C)=O)c(C)c(C)c4O3)ccc2c1 (stereo not drawn) |  | 3.3 µM | 
7 | 4.83 µM | COc1ccc2cc(C(C)C(=O)OCC3(C)Cc4c(C)c(O)c(C)c(C)c4O3)ccc2c1 (stereo not drawn) |  | 7.3 µM | 
8 | 7.66 µM | COc1ccc2cc([C@H](C)C(=O)OCCC3(C)CCc4c(C)c(O)c(C)c(C)c4O3)ccc2c1 (stereo partly drawn) |  | 12.9 µM | 
9 | 4.4 µM | COc1ccc2cc([C@H](C)COC(=O)CC3(C)CCc4c(C)c(O)c(C)c(C)c4O3)ccc2c1 (stereo partly drawn) |  | 12 µM | 
10 | 5170 µM | VITAMIN E [listing 1 of 2 here] |  |  | 
11 | 5.1 µM | COc1ccc2cc([C@H](C)C(=O)OCCC3(C)Cc4c(C)c(O)c(C)c(C)c4O3)ccc2c1 (stereo in doubt; 2c) |  | 16.4 µM | 
12 |  | COc1ccc2cc([C@H](C)C(=O)O)ccc2c1 [NAPROXEN] |  | > 50 µM | 
13 | 2.5 µM | COc1ccc2cc([C@H](C)C(=O)NCC3(C)CCc4c(C)c(O)c(C)c(C)c4O3)ccc2c1 (stereo partly drawn) |  | 4.3 µM | 
14 | 3.99 µM | COc1ccc2cc(C(C)C(=O)NCC3(C)CCc4c(C)c(O)c(C)c(C)c4O3)ccc2c1 (stereo not drawn) |  | 4.3 µM | 
15 | 4.67 µM | COc1ccc2cc(C(C)C(=O)NCCC3(C)CCc4c(C)c(O)c(C)c(C)c4O3)ccc2c1 (stereo not drawn) |  | 7.4 µM | 
16 |  | VITAMIN E [listing 2 of 2 here] |  |  | 22%
17 | 5.6 µM | COc1ccc2cc(C(C)C(=O)NCCC3(C)Cc4c(C)c(O)c(C)c(C)c4O3)ccc2c1 (stereo not drawn) |  | 1.9 µM | 
18 | 4.87 µM | COc1ccc2cc([C@H](C)C(=O)OCCC3(C)Cc4c(C)c(O)c(C)c(C)c4O3)ccc2c1 (stereo in doubt; 2a) |  | 9.1 µM | 
19 | 11.6 µM | COc1ccc2cc(C(C)C(=O)OCC[C@@]3(C)CCc4c(C)c(O)c(C)c(C)c4O3)ccc2c1 (single isomer, unassigned) |  | 11.7 µM | 
20 |  | COc1ccc2cc([C@H](C)C(=O)NCC3(C)CCc4c(C)c(OC(C)=O)c(C)c(C)c4O3)ccc2c1 (stereo partly drawn) |  | 4 µM | 
21 |  | COc1ccc2cc(CC(=O)O)ccc2c1 [6-METHOXY-2-NAPHTHYLACETIC ACID] | 5% |  | 
22 | 5.2 µM | COc1ccc2cc([C@H](C)C(=O)OCCC3(C)Cc4c(C)c(O)c(C)c(C)c4O3)ccc2c1 (stereo in doubt; 2b) |  | 16.6 µM | 
23 | 3.82 µM | Cc1c(C)c2c(c(C)c1O)CCC(C)(CCO)O2 (stereo not drawn) | 30% |  | 
24 | 4.5 µM | COc1ccc2cc(CC(=O)OCCC3(C)CCc4c(C)c(O)c(C)c(C)c4O3)ccc2c1 (stereo not drawn) | 44% |  | 
25 | 4.5 µM | COc1ccc2cc(C(C)C(=O)OCCC3(C)CCc4c(C)c(OC(C)=O)c(C)c(C)c4O3)ccc2c1 (stereo not drawn) |  | 11.5 µM | 
26 | 4.8 µM | COc1ccc2cc([C@@H](C)C(=O)NCC3(C)CCc4c(C)c(O)c(C)c(C)c4O3)ccc2c1 (stereo partly drawn) |  | 4.5 µM | 
27 | 14000 µM | COc1ccc2cc(C(C)C(=O)OCCC3(C)CCc4c(C)c(OC)c(C)c(C)c4O3)ccc2c1 (stereo not drawn) |  | 25 µM | 
